From ChEMBL document CHEMBL4371033, “Highly Potent and Selective Plasmin Inhibitors Based on the Sunflower Trypsin Inhibitor-1 Scaffold Attenuate Fibrinolysis in Plasma” (J Med Chem, 2019) come the findings set out here.

SMILES strings stand for the structures. Residues, ends and D or L forms follow the SMILES beside them.

Assay [1] addresses Coagulation factor XI (Homo sapiens, UniProt P03951). As to the kind of experiment: Inhibition of activated beta-factor 11 (unknown origin) using Bz-FVRpNA as substrate after 30 mins relative to untreated control.
For assay [2], the target named is T1, Suppressor of tumorigenicity 14 protein (Homo sapiens, UniProt Q9Y5Y6).
T1 sequence (Q9Y5Y6 whole entry): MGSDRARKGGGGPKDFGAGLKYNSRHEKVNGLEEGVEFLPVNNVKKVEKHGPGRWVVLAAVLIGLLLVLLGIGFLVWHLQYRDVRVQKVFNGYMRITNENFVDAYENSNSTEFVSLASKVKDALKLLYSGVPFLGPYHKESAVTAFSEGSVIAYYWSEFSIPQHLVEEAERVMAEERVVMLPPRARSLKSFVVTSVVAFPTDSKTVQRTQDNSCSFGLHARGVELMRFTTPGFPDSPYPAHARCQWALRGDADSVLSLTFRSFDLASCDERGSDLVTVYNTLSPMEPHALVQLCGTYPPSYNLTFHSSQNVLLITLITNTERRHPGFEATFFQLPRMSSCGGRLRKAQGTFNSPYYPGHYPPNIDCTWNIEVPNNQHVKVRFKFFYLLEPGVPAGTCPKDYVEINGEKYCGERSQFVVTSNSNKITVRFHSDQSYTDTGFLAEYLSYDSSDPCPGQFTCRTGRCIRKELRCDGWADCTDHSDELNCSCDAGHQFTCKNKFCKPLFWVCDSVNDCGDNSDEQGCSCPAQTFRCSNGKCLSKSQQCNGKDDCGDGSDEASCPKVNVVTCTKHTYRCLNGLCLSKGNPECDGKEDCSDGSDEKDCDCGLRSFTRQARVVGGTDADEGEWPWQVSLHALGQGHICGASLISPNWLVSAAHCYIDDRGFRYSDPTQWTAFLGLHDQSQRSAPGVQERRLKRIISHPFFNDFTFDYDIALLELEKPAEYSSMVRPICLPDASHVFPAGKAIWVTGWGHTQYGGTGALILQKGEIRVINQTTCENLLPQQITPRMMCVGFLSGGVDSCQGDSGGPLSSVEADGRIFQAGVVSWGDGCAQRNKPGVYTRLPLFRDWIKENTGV
In words: Inhibition of matriptase (unknown origin) using Boc-QAR-MCA as substrate after 30 mins relative to untreated control.

Assay [3] deals with Plasminogen (Homo sapiens, UniProt P00747). In words: Inhibition of plasmin in human plasma assessed as reduction in tPA and thrombin-induced fibrinolysis at 200 nM by fibrin light scattering analysis relative to control. The format is cell-free. Put shortly:
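Pooled citrated human plasma with inhibitor in Tris-HCl pH 7.4, 150 mM NaCl, 30 mM CaCl2, plasma 1:5 final. Clotting and lysis started with tPA (1.5 nM) and thrombin (2.5 nM). Fibrin formation and lysis followed by light scattering at 405 nm over 1 h. Mean of three independent experiments, each with 12 technical replicates.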

The species entered for assay [4] is Homo sapiens. As to the kind of experiment: Selectivity index, ratio of IC50 for inhibition of activated factor 10 (unknown origin) to IC50 for Inhibition of human plasmin.
The species entered for assay [5] is Homo sapiens. In words: Selectivity index, ratio of IC50 for inhibition of activated beta-factor 11 (unknown origin) to IC50 for Inhibition of human plasmin.

Coagulation factor XI, sequence (P03951 19-387 limits assumed): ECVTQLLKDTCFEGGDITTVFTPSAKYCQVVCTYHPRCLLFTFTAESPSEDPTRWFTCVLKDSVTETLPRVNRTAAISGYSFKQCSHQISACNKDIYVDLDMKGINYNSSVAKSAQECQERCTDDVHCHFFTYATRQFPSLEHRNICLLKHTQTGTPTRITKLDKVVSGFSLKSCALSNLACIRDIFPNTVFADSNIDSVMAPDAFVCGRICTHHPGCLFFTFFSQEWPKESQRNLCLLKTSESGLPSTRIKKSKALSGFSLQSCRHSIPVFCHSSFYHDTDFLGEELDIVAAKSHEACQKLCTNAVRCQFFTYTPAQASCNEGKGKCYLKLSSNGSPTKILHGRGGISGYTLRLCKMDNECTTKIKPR
Coagulation factor XI, sequence (P03951 388-625 limits assumed): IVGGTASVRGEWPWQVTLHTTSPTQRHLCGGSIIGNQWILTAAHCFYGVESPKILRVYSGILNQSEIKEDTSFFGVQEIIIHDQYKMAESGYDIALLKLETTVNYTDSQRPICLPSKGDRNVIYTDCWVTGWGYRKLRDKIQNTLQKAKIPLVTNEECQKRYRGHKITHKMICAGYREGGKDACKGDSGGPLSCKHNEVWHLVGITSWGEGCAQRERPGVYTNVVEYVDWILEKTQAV
Plasminogen, sequence (P00747 97-580 limits assumed): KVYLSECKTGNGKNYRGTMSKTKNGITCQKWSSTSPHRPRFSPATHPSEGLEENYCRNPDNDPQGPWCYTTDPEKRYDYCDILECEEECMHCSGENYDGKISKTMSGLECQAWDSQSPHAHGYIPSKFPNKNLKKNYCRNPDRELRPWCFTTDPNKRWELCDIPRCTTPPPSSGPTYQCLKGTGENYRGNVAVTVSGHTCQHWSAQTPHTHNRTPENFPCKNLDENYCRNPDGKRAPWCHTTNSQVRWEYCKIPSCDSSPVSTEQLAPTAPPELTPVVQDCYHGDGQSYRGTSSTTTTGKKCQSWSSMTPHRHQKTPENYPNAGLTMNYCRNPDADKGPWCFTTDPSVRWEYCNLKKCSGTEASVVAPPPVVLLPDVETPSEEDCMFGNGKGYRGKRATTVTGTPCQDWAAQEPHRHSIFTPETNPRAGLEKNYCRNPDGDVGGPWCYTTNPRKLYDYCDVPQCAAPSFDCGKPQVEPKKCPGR
Plasminogen, sequence (P00747 581-810 limits assumed): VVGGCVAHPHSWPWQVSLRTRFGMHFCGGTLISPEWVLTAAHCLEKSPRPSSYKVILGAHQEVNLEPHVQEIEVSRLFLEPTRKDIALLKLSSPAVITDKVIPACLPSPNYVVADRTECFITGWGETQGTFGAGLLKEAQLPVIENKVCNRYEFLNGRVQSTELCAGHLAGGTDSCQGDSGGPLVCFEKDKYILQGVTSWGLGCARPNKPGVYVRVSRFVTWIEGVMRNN

The term Ki denotes the equilibrium dissociation constant of an inhibitor or competing ligand from its target. A low value points to higher affinity. In general, inhibition refers to the share of the control response that was lost under treatment. On to `CC[C@H](C)[C@@H]1NC(=O)[C@@H]2CCCN2C(=O)[C@@H]2CCCN2C(=O)[C@H](CCCCN)NC(=O)[C@H](CO)NC(=O)[C@H](CCCCN)NC(=O)[C@H](Cc2ccc(O)cc2)NC(=O)[C@@H]2CSSC[C@H](NC1=O)C(=O)N[C@@H](Cc1ccccc1)C(=O)N1CCC[C@H]1C(=O)N[C@@H](CC(=O)O)C(=O)NCC(=O)N[C@@H](CCCNC(=N)N)C(=O)N2` (HELM PEPTIDE1{C.F.P.D.G.R.C.Y.K.S.K.P.P.I}$PEPTIDE1,PEPTIDE1,1:R3-7:R3|PEPTIDE1,PEPTIDE1,1:R1-14:R2$$$V2.0), for which the Ki in assay [1] and in assay [2] was above 50 µM throughout. For the same compound, the inhibition in assay [3] turned out to be 90%. Moreover, the Ratio IC50 in assay [4] and in assay [5] was above 1e+06 in each case.
